Measurements of several laboratories.
Cell line: SK-MEL-2
Observed: cell growth or viability

O=C(c1c(F)ccc(NS(=O)(=O)N2CC[C@@H](F)C2)c1F)c1c[nH]c2ncc(-c3cnc(C4CC4)nc3)cc12  IC50 (ATP luminescence; 72 h): > 20 µM
O=C1NCCc2[nH]c(-c3ccncc3)cc21  IC50: > 10 µM
COc1ccc(C(=O)/C=C/c2ccccc2Br)cc1S(N)(=O)=O  GI50 (SRB; 48 h): 14.5 µM
COc1ccc(-c2ccc(-c3ccc(C(=N)N)nc3)s2)cc1Cl  GI50 (SRB): 2.15 µM
COc1cccc(Oc2ccccc2NC(=O)CNC(=O)c2cccc3ccccc23)c1  GI50 (SRB; 48 h): 0.182 µM
O=C1NC(=NCc2cccs2)S/C1=C\c1ccc2ncccc2c1  IC50: > 10 µM
COc1ccc(-c2ccc(-c3ccc(C(=N)N)nc3)s2)cc1  GI50 (SRB): 2.05 µM
COc1ccc(C(=O)/C=C/c2ccc(Cl)c(Cl)c2)cc1S(N)(=O)=O  GI50 (SRB; 48 h): 5.6 µM
